OX1R antag-1 = antagonists of human orexin 1 receptor; O43613; CHO/OX1R cells, Fluo-8 calcium fluorescence, orexin A; inhibition, % at 5 µM; hit rate 0.43% among 330,000;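 active means inhibition above its plate's threshold, mean inhibition of all tested compounds on the plate plus 3 SD, cut at about 37% in these data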
V1R ag counter = activates human V1a receptor in oxytocin agonist counter-screen | P37288 | CHO-V1R cells, Fluo-8 calcium fluorescence, agonist mode; 0% DMSO, 100% 3 nM vasopressin | activation, % at 3 µM | hit rate 0.25% among 320,000;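 active means activation above the mean activation of all tested compounds plus 3 SD, per screening run, cut at about 20% in these data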;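 further: signal is peak over basal fluorescence ratio across a 100 second FLIPR read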
OX1R antag-2 = OX1R (human) antagonism. O43613. OX1R-expressing cells, FRET antagonist read-out. inhibition, % at 6.6 µM. hit rate 1.8% among 330,000. AID 485270; in the data active means inhibition mostly above about 38%, no sharp cut-off; inactive means mostly below about 40%
OXTR agonist = activates the human oxytocin receptor | hit rate 0.32% among 320,000 | CHO-OTR cells, Fluo-8 calcium fluorescence; normalized: DMSO 0%, oxytocin 100% | activation, % at 3 µM | P30559;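 active means activation above the mean of all tested compounds plus 3 SD, cutoff set per screening run, cut at about 20% in these data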;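 further: peak over basal fluorescence ratio from a 100 s FLIPR kinetic read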
Target sequence (P30559 whole entry, looked up): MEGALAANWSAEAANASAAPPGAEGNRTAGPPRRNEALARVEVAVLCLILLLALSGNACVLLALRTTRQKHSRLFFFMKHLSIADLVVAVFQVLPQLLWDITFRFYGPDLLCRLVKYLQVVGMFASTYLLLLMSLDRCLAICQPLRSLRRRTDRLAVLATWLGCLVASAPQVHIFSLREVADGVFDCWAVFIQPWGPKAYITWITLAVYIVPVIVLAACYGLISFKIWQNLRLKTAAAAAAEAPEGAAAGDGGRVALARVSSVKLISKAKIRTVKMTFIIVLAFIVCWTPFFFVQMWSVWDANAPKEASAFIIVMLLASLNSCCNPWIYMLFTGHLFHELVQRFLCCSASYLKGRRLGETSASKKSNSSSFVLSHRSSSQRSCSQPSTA
OXTR potentiate = potentiates the human oxytocin receptor response; activation, % at 3 µM; P30559; hit rate 0.061% among 320,000; CHO-OTR cells, Fluo-8 calcium fluorescence, potentiator mode; 0% = oxytocin EC15, 100% = EC100;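 active means activation above that plate's cutoff, the mean activation of tested compounds plus 3 SD, cut at about 6.6% in these data, passing the limit was not always enough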
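assay system = CHO-OTR cells, human receptor | schedule = compound 6 min at room temperature before oxytocin, 100 s read | detection = Fluo-8 intracellular calcium fluorescence, ex 470-495, em 515-575 nm | evaluation = normalized max/min fluorescence ratio, % activation | control set = EC15 oxytocin alone as 0%, 75 nM oxytocin (EC100) as 100%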
CHO parental Ca = counter-screen for OX1R antagonists: effect in parental CHO cells. hit rate 0.63% among 330,000. AID 463079. inhibition, % at 5.6 µM. parental CHO-K1, ATP-induced calcium, Fluo-8 fluorescence;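 active means inhibition above that plate's mean sample inhibition plus 3 SD, cut at about 26% in these data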
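Assay system – parental CHO cells · Reagent – ATP stimulus · Detection – intracellular calcium via Fluo-8 no-wash fluorescent dye · Evaluation – percent inhibition of ATP-evoked calcium rise, normalized to controls · Controls – ATP wells versus no-ATP DMSO wells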
OX1R Ca confirm = confirmation of human orexin 1 receptor antagonists | shares compounds with OX1R antag-1 | CHO/OX1R cells, orexin A calcium Fluo-8 fluorescence | inhibition, % at 5 µM | hit rate 38% among 1,100 | AID 492963; in the data active means inhibition above about 29%
CHO Ca triplic = signal in parental CHO cells, OX1R antagonist counter-screen. hit rate 9.3% among 1,100. shares compounds with OX1R antag-1. inhibition, % at 5.6 µM. AID 492965. parental CHO-K1, ATP-induced calcium, Fluo-8 fluorescence;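 active means inhibition above a per-plate limit, the mean inhibition of that plate's test compounds plus 3 SD, cut at about 25% in these data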
OX1R HTRF confirm = OX1R (human) antagonism, HTRF confirmed. inhibition, % at 6.6 µM. hit rate 49% among 1,800. AID 492964. shares compounds with OX1R antag-2. OX1R-expressing cells, HTRF antagonist assay; in the data active means inhibition above about 55%;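 further: CHO cells expressing OX1R stimulated with orexin A at about EC80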
CHO-K1 HTRF = counter-screen for OX1R antagonists: effect in parental CHO-K1 cells; shares compounds with OX1R antag-2; HTRF counterscreen; inhibition, % at 6.6 µM; hit rate 48% among 1,800; in the data active means inhibition above about 17%
Each line names hits and unclear results; the compound was inactive in the other large screens (follow-up assays come after a bar, where shown). This is a sample that favours compounds with a hit; in the whole collection about 2.6% have one here.

OC(CN1CCCCC1)Cn1c2ccccc2c2cc(Br)ccc21 (stereo not given)	none | OX1R Ca confirm inactive | CHO Ca triplic inactive
O=C(COC(=O)[C@H](Cc1c[nH]c2ccccc12)NC(=O)c1cccs1)NCc1ccccc1	none | OX1R Ca confirm inactive | CHO Ca triplic inactive
Cc1ccccc1C(=O)NNC(=O)c1cccc([N+](=O)[O-])c1	none
COc1ccc(OC)c(NC(=O)c2cc3ccccc3o2)c1	OX1R antag-1 41, OX1R antag-2 85 | OX1R Ca confirm inactive | CHO Ca triplic inactive | OX1R HTRF confirm inactive | CHO-K1 HTRF inactive
COc1nc(N(c2ccccc2)c2ccccc2)nc(-n2ccnc2)n1	OX1R antag-1 45.5 | OX1R Ca confirm 43.1 | CHO Ca triplic inactive
Cc1ccc(S(=O)(=O)N2C[C@@H]3[C@H]4CC[C@H](C4)[C@@H]3[C@@H](C)[C@H]2C#N)cc1	none (no result: V1R ag counter, OXTR agonist, OXTR potentiate)
CC(=O)N1CCN(c2ccc(NC(=O)c3cc4ccccc4o3)cc2)CC1	none
Cc1ccc(/C=N/NC(=O)c2nnn(-c3nonc3N)c2CN(C)c2ccccc2)s1	OX1R antag-2 79 | OX1R Ca confirm inactive | CHO Ca triplic inactive | OX1R HTRF confirm 86 | CHO-K1 HTRF inactive
O=C(CSc1nnc(NCc2ccccc2)s1)c1ccco1	none | OX1R Ca confirm inactive | CHO Ca triplic inactive
Nc1nc(CSc2nnnn2-c2ccccc2)nc(N2CCCc3ccccc32)n1	OX1R antag-1 65, OX1R antag-2 83 | OX1R Ca confirm 30 | CHO Ca triplic inactive | OX1R HTRF confirm inactive | CHO-K1 HTRF inactive
CCOc1ccccc1C(=O)Nc1ccc(C(=O)c2ccccc2)cc1	OX1R antag-2 55 | OX1R Ca confirm inactive | CHO Ca triplic inactive | OX1R HTRF confirm 67 | CHO-K1 HTRF 18
CC1Cc2ccccc2N1S(=O)(=O)c1cccc(C(=O)c2nccn2C)c1 (stereo not given)	OX1R antag-1 56, OX1R antag-2 40 | OX1R Ca confirm inactive | CHO Ca triplic inactive | OX1R HTRF confirm inactive | CHO-K1 HTRF inactive
CN(Cc1ccccc1)C(=O)Cn1c(=O)oc2cc(S(=O)(=O)NCc3ccccc3)ccc21	OX1R antag-2 48.1 | OX1R Ca confirm 47.2 | CHO Ca triplic inactive | OX1R HTRF confirm 87.8 | CHO-K1 HTRF inactive
COc1ccccc1C(=O)Nc1nnc(-c2ccco2)s1	OX1R antag-1 55, OX1R antag-2 59 | OX1R Ca confirm inactive | CHO Ca triplic inactive | OX1R HTRF confirm 56 | CHO-K1 HTRF inactive
Cc1cc(NC(=O)CCC(=O)N(Cc2cccs2)C(C(=O)NC2CCCC2)c2ccccc2)no1 (stereo not given)	OX1R antag-1 51.3, OX1R antag-2 92.0 | OX1R Ca confirm 43.9 | CHO Ca triplic inactive | OX1R HTRF confirm 93.2 | CHO-K1 HTRF inactive
CCCCc1ccc(S(=O)(=O)NCCc2ccncc2)cc1	OX1R antag-2 76.0 | OX1R Ca confirm inactive | CHO Ca triplic inactive | OX1R HTRF confirm inactive | CHO-K1 HTRF inactive
Cc1ccc(-c2nc3ccccc3[nH]2)cc1NC(=O)c1sc2cc(Cl)ccc2c1Cl	OX1R antag-1 44.3, OX1R antag-2 77.0 | OX1R Ca confirm 47.1 | CHO Ca triplic inactive | OX1R HTRF confirm 65.6 | CHO-K1 HTRF inactive
Cc1c(C(=O)Nc2ccc(N3CCOCC3)cc2)oc2ccccc12	OX1R antag-1 73.2, OX1R antag-2 99.7 | OX1R Ca confirm 73.4 | CHO Ca triplic inactive | OX1R HTRF confirm 90.1 | CHO-K1 HTRF inactive
COC(=O)[C@@H](CC(C)C)NS(=O)(=O)N(Cc1ccccc1)[C@@H](CC(C)C)C(=O)OC	none | OX1R Ca confirm inactive | CHO Ca triplic inactive
CCCCNC(=O)/C(=C\c1ccc([N+](=O)[O-])o1)NC(=O)c1ccccc1	none
Cc1c(C(=O)N2CC3(CC(c4cccc(NC(=O)[C@H]5CCC(=O)N5)c4)=NO3)C[C@@H]2C(N)=O)cc([N+](=O)[O-])cc1[N+](=O)[O-] (stereo not given in full)	none

High-throughput results deposited in PubChem BioAssay by The Scripps Research Institute Molecular Screening Center.
